Assay results reported in ChEMBL document CHEMBL3393047, “Pyridine and pyridinone-based factor XIa inhibitors” (Bioorg Med Chem Lett, 2015).

Legend:
Coagulation factor XI = Coagulation factor XI (Homo sapiens, UniProt P03951); assay: Inhibition of human coagulation factor 11a after 10 to 120 mins
Plasma = assay: Anticoagulant activity in human plasma assessed as concentration required to double the activated partial thromboplastin time; format: functional
Method in brief: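 In vitro clotting assay run in human plasma; activity read out as the activated partial thromboplastin time, and the value reported as EC2x, the concentration that doubles aPTT.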

[1] = target: Tissue-type plasminogen activator (Homo sapiens, UniProt P00750); assay: Inhibition of human TPA
Chain of Tissue-type plasminogen activator (P00750 whole entry): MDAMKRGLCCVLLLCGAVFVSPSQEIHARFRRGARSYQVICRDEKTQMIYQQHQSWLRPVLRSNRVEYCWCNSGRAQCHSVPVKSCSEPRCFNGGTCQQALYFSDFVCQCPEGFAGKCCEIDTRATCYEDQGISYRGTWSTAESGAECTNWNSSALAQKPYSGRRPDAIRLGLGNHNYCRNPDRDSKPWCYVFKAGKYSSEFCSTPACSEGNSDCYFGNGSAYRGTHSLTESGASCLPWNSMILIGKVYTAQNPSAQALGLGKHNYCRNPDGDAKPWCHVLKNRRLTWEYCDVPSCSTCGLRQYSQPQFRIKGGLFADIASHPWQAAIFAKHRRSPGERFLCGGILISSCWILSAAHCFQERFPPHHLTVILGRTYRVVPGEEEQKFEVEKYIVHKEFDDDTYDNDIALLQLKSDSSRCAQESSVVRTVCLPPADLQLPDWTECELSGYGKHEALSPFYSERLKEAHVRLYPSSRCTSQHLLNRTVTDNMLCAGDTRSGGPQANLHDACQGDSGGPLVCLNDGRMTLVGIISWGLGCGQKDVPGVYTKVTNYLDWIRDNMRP
Method in brief: (§1)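 Ki determined against purified human enzymes (selectivity panel of serine proteases).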

[2] = Inhibition of human chymotrypsin; method in brief: as §1
Prothrombin = Prothrombin (Homo sapiens, UniProt P00734); assay: Inhibition of human thrombin; method in brief: as §1
Coagulation factor IX = Coagulation factor IX (Homo sapiens, UniProt P00740); assay: Inhibition of human coagulation factor 9a; method in brief: as §1
Chain of Coagulation factor IX (P00740 47-191 limits assumed): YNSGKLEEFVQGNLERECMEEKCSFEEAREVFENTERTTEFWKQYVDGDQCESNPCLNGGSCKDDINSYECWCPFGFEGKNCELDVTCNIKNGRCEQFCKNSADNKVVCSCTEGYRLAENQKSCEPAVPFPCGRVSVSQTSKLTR
Chain of Coagulation factor IX (P00740 227-461 limits assumed): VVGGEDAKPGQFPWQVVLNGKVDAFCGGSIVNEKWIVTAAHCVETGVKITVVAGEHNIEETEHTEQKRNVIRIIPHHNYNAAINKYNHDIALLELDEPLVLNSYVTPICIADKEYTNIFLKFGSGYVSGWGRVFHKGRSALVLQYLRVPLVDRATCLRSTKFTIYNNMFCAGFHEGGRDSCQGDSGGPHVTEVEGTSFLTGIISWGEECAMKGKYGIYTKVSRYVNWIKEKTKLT

[3] = target: Vitamin K-dependent protein C (Homo sapiens, UniProt P04070); assay: Inhibition of human activated protein C; method in brief: as §1
Chain of Vitamin K-dependent protein C (P04070 43-197 limits assumed): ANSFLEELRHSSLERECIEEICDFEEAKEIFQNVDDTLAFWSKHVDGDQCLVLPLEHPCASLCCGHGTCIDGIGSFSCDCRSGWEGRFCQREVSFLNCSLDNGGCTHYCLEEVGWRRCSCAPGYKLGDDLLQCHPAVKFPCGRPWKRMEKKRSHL
Chain of Vitamin K-dependent protein C (P04070 212-461 limits assumed): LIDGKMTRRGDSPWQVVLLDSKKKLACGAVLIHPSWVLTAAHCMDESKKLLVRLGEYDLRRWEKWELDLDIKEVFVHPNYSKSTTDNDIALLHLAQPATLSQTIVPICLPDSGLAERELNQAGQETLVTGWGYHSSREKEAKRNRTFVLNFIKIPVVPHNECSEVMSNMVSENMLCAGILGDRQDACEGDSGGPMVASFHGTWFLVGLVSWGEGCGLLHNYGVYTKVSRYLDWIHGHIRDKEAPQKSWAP

Coagulation factor VII = target: T1, Coagulation factor VII (Homo sapiens, UniProt P08709); assay: Inhibition of human coagulation factor 7a; method in brief: as §1
T1 sequence (P08709 whole entry): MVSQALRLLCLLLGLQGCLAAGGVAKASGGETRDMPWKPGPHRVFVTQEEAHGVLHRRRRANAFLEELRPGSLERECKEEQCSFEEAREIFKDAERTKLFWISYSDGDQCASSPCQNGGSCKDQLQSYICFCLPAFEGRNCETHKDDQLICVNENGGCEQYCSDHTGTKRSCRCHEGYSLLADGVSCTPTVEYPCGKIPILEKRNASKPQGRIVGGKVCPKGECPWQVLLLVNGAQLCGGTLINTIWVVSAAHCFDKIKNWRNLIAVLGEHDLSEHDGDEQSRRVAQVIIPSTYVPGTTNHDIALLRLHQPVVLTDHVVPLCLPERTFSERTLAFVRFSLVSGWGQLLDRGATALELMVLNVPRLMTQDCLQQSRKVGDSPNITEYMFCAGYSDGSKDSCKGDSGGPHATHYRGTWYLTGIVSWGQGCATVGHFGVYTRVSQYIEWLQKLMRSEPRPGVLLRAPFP

Trypsin = Trypsin (Homo sapiens, UniProt P07477+P07478+P35030); assay: Inhibition of human trypsin; format: protein assay; method in brief: as §1
Coagulation factor X = Coagulation factor X (Homo sapiens, UniProt P00742); assay: Inhibition of human coagulation factor 10a; method in brief: as §1
Chain of Coagulation factor X (P00742 41-179 limits assumed): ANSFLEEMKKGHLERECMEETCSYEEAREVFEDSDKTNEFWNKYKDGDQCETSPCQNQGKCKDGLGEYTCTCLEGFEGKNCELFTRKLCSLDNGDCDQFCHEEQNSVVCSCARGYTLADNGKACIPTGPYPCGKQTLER
Chain of Coagulation factor X (P00742 235-488 limits assumed): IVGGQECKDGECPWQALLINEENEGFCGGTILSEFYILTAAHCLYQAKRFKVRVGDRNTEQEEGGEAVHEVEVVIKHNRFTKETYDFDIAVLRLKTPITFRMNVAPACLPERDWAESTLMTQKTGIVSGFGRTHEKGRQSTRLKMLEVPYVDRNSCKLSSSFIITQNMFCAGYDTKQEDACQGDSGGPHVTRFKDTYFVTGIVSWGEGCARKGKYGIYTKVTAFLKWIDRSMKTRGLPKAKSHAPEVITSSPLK

[4] = target: Urokinase-type plasminogen activator (Homo sapiens, UniProt P00749); assay: Inhibition of human urokinase; method in brief: as §1
Plasma kallikrein = Plasma kallikrein (Homo sapiens, UniProt P03952); assay: Inhibition of human plasma kallikrein; method in brief: as §1
Chain of Plasma kallikrein (P03952 20-390 limits assumed): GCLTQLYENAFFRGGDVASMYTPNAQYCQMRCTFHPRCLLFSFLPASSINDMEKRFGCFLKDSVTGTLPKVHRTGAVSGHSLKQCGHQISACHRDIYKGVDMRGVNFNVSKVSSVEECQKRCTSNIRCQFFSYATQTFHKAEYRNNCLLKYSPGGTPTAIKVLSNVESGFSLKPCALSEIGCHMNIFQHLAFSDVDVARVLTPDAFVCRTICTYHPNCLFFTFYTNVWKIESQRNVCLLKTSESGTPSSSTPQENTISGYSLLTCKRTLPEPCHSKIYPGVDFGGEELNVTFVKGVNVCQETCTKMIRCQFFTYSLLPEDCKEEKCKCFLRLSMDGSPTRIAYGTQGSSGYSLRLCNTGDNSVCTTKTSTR
Chain of Plasma kallikrein (P03952 391-638 limits assumed): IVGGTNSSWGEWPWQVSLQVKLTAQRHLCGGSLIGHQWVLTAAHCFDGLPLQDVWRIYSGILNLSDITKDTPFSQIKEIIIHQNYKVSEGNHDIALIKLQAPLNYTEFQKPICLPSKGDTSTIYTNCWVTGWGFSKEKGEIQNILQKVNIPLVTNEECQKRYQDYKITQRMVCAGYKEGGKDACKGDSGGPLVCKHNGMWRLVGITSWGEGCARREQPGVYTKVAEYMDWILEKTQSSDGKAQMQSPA

Plasminogen = Plasminogen (Homo sapiens, UniProt P00747); assay: Inhibition of human plasmin; method in brief: as §1
Chain of Plasminogen (P00747 97-580 limits assumed): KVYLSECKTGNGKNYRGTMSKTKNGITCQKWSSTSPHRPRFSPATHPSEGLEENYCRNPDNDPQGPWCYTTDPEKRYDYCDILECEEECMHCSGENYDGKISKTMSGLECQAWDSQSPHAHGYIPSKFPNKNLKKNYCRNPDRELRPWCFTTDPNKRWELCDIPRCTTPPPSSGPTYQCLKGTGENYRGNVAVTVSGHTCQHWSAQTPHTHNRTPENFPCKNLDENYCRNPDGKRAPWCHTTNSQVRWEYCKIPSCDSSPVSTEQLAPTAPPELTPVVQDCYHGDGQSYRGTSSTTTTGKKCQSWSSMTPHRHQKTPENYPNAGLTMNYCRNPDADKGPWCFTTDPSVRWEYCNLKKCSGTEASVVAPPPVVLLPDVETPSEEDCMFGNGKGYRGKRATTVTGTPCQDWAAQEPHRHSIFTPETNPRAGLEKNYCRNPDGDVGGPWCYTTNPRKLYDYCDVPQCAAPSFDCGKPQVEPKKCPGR
Chain of Plasminogen (P00747 581-810 limits assumed): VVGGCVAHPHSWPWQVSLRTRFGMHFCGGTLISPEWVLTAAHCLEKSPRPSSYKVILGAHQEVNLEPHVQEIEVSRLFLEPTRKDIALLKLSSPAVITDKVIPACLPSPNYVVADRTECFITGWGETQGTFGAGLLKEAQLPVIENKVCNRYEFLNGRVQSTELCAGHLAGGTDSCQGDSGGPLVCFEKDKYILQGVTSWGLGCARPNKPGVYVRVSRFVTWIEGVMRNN

Chain of Coagulation factor XI (P03951 19-387 limits assumed): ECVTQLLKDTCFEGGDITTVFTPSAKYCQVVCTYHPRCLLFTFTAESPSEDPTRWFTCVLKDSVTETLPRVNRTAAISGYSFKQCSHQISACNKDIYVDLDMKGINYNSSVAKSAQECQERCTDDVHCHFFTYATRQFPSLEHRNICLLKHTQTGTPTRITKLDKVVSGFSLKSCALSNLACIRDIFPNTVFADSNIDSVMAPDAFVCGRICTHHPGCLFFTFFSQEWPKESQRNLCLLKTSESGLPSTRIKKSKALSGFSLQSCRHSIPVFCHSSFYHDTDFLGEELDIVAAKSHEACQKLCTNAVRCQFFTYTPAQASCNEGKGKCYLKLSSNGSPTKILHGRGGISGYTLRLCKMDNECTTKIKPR
Chain of Coagulation factor XI (P03951 388-625 limits assumed): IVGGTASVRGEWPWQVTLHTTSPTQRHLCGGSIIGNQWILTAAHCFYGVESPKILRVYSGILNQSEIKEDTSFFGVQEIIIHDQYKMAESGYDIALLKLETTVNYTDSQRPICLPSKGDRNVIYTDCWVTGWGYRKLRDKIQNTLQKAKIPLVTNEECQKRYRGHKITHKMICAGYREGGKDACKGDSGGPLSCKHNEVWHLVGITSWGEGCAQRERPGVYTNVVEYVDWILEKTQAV

Structure (SMILES)	Ki (Coagulation factor XI) [nM]	further results
NC[C@H]1CC[C@H](C(=O)N[C@@H](Cc2ccccc2)c2cccc(-c3ccc4c(N)n[nH]c4c3)c2)CC1	21	2aPTT (Plasma): 37 µM
NC[C@H]1CC[C@H](C(=O)N[C@@H](Cc2ccccc2)c2nc(-c3ccc4c(N)n[nH]c4c3)c[nH]2)CC1	3.2	2aPTT (Plasma): 3 µM
NC[C@H]1CC[C@H](C(=O)N[C@@H](Cc2ccccc2)c2nc(-c3ccccc3)c(Cl)[nH]2)CC1	12	–
NC[C@H]1CC[C@H](C(=O)N[C@@H](Cc2ccccc2)c2nccc(-c3ccccc3)n2)CC1	11400	–
NC[C@H]1CC[C@H](C(=O)NC(Cc2ccccc2)c2cc[n+]([O-])c(-c3ccccc3)c2)CC1 (mixture of isomers)	2530	–
NC[C@H]1CC[C@H](C(=O)NC(Cc2ccccc2)c2cc(-c3ccccc3)ccn2)CC1 (mixture of isomers)	377	–
NC[C@H]1CC[C@H](C(=O)NC(Cc2ccccc2)c2cc(-c3ccccc3)cc(N)n2)CC1 (mixture of isomers)	227	–
NC[C@H]1CC[C@H](C(=O)N[C@@H](Cc2ccccc2)c2cc(-c3ccc4c(N)n[nH]c4c3)ccn2)CC1	8.4	Ki [1]: > 21900 nM; Ki [2]: > 20800 nM; Ki (Prothrombin): > 12600 nM; Ki (Coagulation factor IX): > 34900 nM; Ki [3]: > 21400 nM; Ki (Coagulation factor VII): > 10900 nM; 2aPTT (Plasma): 4.5 µM; Ki (Trypsin): 64 nM; Ki (Coagulation factor X): > 9000 nM; Ki [4]: > 14100 nM; Ki (Plasma kallikrein): 24 nM; Ki (Plasminogen): > 22100 nM
NC[C@H]1CC[C@H](C(=O)NC(Cc2ccccc2)c2cncc(-c3ccccc3)c2)CC1 (mixture of isomers)	330	–
COc1cc(-c2ccccc2)cc(C(Cc2ccccc2)NC(=O)[C@H]2CC[C@H](CN)CC2)n1 (mixture of isomers)	949	–
NC[C@H]1CC[C@H](C(=O)NC(Cc2ccccc2)c2cc(-c3ccccc3)c(F)cn2)CC1 (mixture of isomers)	433	–
NC[C@H]1CC[C@H](C(=O)NC(Cc2ccccc2)c2cccc(-c3ccccc3)c2)CC1 (mixture of isomers)	936	–
NC[C@H]1CC[C@H](C(=O)NC(Cc2ccccc2)c2cc(-c3ccccc3)ncn2)CC1 (mixture of isomers)	331	–
NC[C@H]1CC[C@H](C(=O)NC(Cc2ccccc2)c2cccc(-c3ccccc3)n2)CC1 (mixture of isomers)	30200	–
NC[C@H]1CC[C@H](C(=O)NC(Cc2ccccc2)c2cc(-c3ccc4c(N)n[nH]c4c3)cc(=O)[nH]2)CC1 (mixture of isomers)	3.7	2aPTT (Plasma): 2.5 µM
NC[C@H]1CC[C@H](C(=O)N[C@H](Cc2ccccc2)c2cc(-c3ccc4c(N)n[nH]c4c3)ccn2)CC1	1070	–
NC[C@H]1CC[C@H](C(=O)NC(Cc2ccccc2)c2cc(-c3ccccc3)c[n+]([O-])c2)CC1 (mixture of isomers)	1060	–
Cn1c(C(Cc2ccccc2)NC(=O)[C@H]2CC[C@H](CN)CC2)cc(-c2ccccc2)cc1=O (mixture of isomers)	479	–
NC[C@H]1CC[C@H](C(=O)NC(Cc2ccccc2)c2cc(-c3ccc4c(N)n[nH]c4c3)ccn2)CC1 (mixture of isomers)	13	2aPTT (Plasma): 6 µM
NC[C@H]1CC[C@H](C(=O)NC(Cc2ccccc2)c2cc(-c3ccccc3)cc[n+]2[O-])CC1 (mixture of isomers)	1690	–
NC[C@H]1CC[C@H](C(=O)NC(Cc2ccccc2)c2ccnc(-c3ccccc3)c2)CC1 (mixture of isomers)	320	–
NC[C@H]1CC[C@H](C(=O)NC(Cc2ccccc2)c2cc(-c3ccccc3)cc(Cl)n2)CC1 (mixture of isomers)	206	–
NC[C@H]1CC[C@H](C(=O)NC(Cc2ccccc2)c2cccc(-c3ccc4c(N)n[nH]c4c3)c2)CC1 (mixture of isomers)	42	2aPTT (Plasma): >40 µM
CNc1cc(-c2ccccc2)cc(C(Cc2ccccc2)NC(=O)[C@H]2CC[C@H](CN)CC2)n1 (mixture of isomers)	860	–
NC[C@H]1CC[C@H](C(=O)NC(Cc2ccccc2)c2cc(-c3ccccc3)cc(O)n2)CC1 (mixture of isomers)	113	–
NC[C@H]1CC[C@H](C(=O)N[C@H](Cc2ccccc2)c2cccc(-c3ccc4c(N)n[nH]c4c3)c2)CC1	6160	–
